Reference: ChEMBL document CHEMBL3046238, “Synthesis and biological activity evaluation of 1,2,3-thiadiazole derivatives as potential elicitors with highly systemic acquired resistance” (2009)
The source made the active and inactive calls. No cut-off for these calls is given here.

Experiments:
Type in all cases: functional
[1] = system: Colletotrichum gloeosporioides; assay: Antifungal activity against Glomerella cingulata assessed as growth inhibition at 50 ug/mL measured after 2 days post dose; conditions: for inhibition of growth at 50 µg/mL: 48 h, read-out: GI
Alternaria mali = assay: Antifungal activity against Alternaria mali assessed as growth inhibition at 50 ug/mL measured after 2 days post dose; conditions: for inhibition of growth at 50 µg/mL: 48 h, read-out: GI
Tobacco mosaic virus = assay: Induction of systemic acquired resistance against Tobacco mosaic virus (TMV) in tobacco plants exposed to 500 ug/mL compound through leaf spray followed by 7 days culture under green house conditions assessed as inhibition of viral growth in leaves infected with Tobacco mosaic virus (TMV) measured 72 hr post viral infection by half-leaf juice rubbing method; set-up: scale not given: the % may be the effect or the level left
In short: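 Tobacco plants received compound by leaf spray or by soil irrigation, with double-distilled water as CK. Newly grown leaves were then rub-inoculated with TMV (5.88×10-2 μg/mL), and plants were kept at 25 °C for 72 h. Lesions on inoculated leaves were counted. Inhibition = (CK−A)/CK×100 from mean lesion numbers versus control.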

Ceratobasidium cereale = assay: Antifungal activity against Ceratobasidium cereale assessed as growth inhibition at 50 ug/mL measured after 2 days post dose; conditions: for inhibition of growth at 50 µg/mL: 48 h, read-out: GI
Mycosphaerella arachidis = assay: Antifungal activity against Mycosphaerella arachidis assessed as growth inhibition at 50 ug/mL measured after 2 days post dose; conditions: for inhibition of growth at 50 µg/mL: 48 h, read-out: GI
[2] = system: Botryosphaeria berengeriana; assay: Antifungal activity against Botryosphaeria berengeriana assessed as growth inhibition at 50 ug/mL measured after 2 days post dose; conditions: for inhibition of growth at 50 µg/mL: 48 h, read-out: GI
Alternaria solani = assay: Antifungal activity against Alternaria solani assessed as growth inhibition at 50 ug/mL measured after 2 days post dose; conditions: 48 h, read-out: GI
Fusarium fujikuroi = assay: Antifungal activity against Fusarium fujikuroi assessed as growth inhibition at 50 ug/mL measured after 2 days post dose; conditions: for inhibition of growth at 50 µg/mL: 48 h, read-out: GI
Phytophthora infestans = assay: Antifungal activity against Phytophthora infestans assessed as growth inhibition at 50 ug/mL measured after 2 days post dose; conditions: for inhibition of growth at 50 µg/mL: 48 h, read-out: GI
In short: (§1)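 Compound stock at 500 μg/mL in DMF, diluted with sterile water in the dish and mixed into potato dextrose agar before setting. A 4 mm diameter fungal plug is placed on the plate and cultured at 24-26 °C. Colony diameter is measured after 2 days.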

Sclerotinia sclerotiorum = assay: Antifungal activity against Sclerotinia sclerotiorum assessed as growth inhibition at 50 ug/mL measured after 2 days post dose; conditions: 48 h, read-out: GI
Cytospora mali = assay: Antifungal activity against Valsa mali assessed as growth inhibition at 50 ug/mL measured after 2 days post dose; conditions: for inhibition of growth at 50 µg/mL: 48 h, read-out: GI
Fusarium oxysporum = assay: Antifungal activity against Fusarium oxysporum assessed as growth inhibition at 50 ug/mL measured after 2 days post dose; conditions: 48 h, read-out: GI
Botrytis cinerea = assay: Antifungal activity against Botryotinia fuckeliana assessed as growth inhibition at 50 ug/mL measured after 2 days post dose; conditions: for inhibition of growth at 50 µg/mL: 48 h, read-out: GI
[3] = system: Fusarium oxysporum f. sp. vasinfectum; assay: Antifungal activity against Fusarium oxysporum f. sp. vasinfectum assessed as growth inhibition at 50 ug/mL measured after 2 days post dose; conditions: for inhibition of growth at 50 µg/mL: 48 h, read-out: GI
Puccinia triticina = assay: Antifungal activity against Puccinia triticina inoculated on 500 ug/mL compound pre-treated wheat plants with 3 to 5 leaves assessed as growth inhibition
In short: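 Healthy wheat plants at the 3-5 leaf stage were sprayed with compound (500 μg/mL) and then inoculated with spores. Inhibition percentage was calculated against the corresponding spore stack.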

Ustilaginoidea virens = assay: Antifungal activity against Villosiclava virens assessed as growth inhibition at 50 ug/mL measured after 2 days post dose; conditions: for inhibition of growth at 50 µg/mL: 48 h, read-out: GI
Fusarium graminearum = assay: Antifungal activity against Fusarium graminearum assessed as growth inhibition at 50 ug/mL measured after 2 days post dose; conditions: for inhibition of growth at 50 µg/mL: 48 h, read-out: GI; in short: as §1
Rhizoctonia solani = assay: Antifungal activity against Rhizoctonia solani assessed as growth inhibition at 50 ug/mL measured after 2 days post dose; conditions: for inhibition of growth at 50 µg/mL: 48 h, read-out: GI

Row | SMILES | inhibition of growth at 50 µg/mL [1] [%] | inhibition of growth at 50 µg/mL (Alternaria mali) [%] | Activity (Tobacco mosaic virus) | inhibition of growth at 50 µg/mL (Ceratobasidium cereale) [%] | inhibition of growth at 50 µg/mL (Mycosphaerella arachidis) [%] | inhibition of growth at 50 µg/mL [2] [%] | inhibition of growth at 50 µg/mL (Alternaria solani) [%] | inhibition of growth at 50 µg/mL (Fusarium fujikuroi) [%] | growth inhibition (GI) (Phytophthora infestans) | inhibition of growth at 50 µg/mL (Sclerotinia sclerotiorum) [%] | inhibition of growth at 50 µg/mL (Cytospora mali) [%] | inhibition of growth at 50 µg/mL (Fusarium oxysporum) [%] | inhibition of growth at 50 µg/mL (Botrytis cinerea) [%] | inhibition of growth at 50 µg/mL [3] [%] | growth inhibition (GI) (Puccinia triticina) | inhibition of growth at 50 µg/mL (Ustilaginoidea virens) [%] | inhibition of growth at 50 µg/mL (Fusarium graminearum) [%] | inhibition of growth at 50 µg/mL (Rhizoctonia solani) [%] | inhibition of growth at 50 µg/mL (Phytophthora infestans) [%] | other results
1 | CCCc1c(-c2nnc(-c3snnc3C)o2)cnn1-c1ccc(Cl)cc1 | 0 | 27.6 | 0% | 31 | 41.2 | 44.4 | 17.6 | 31 | inactive | 23.5 | 19.4 | 0 | 31 | 0 | 0% | 0 | 48.3 | 0 | – | –
2 | Cc1nnsc1-c1nnc(-c2snnc2C)o1 | 13.8 | 0 | 0% | 0 | 13.6 | 38.1 | 44.7 | 21.1 | inactive | 32.1 | 0 | 31.3 | 0 | 0 | 28% | 0 | 31.6 | 0 | – | –
3 | Cc1cccc(-c2nnc(-c3snnc3C)o2)c1 | 0 | 41.4 | inactive | 37.9 | 23.5 | 47.2 | 0 | 24.1 | – | 23.5 | 47.2 | 0 | 37.9 | 0 | 98% | 0 | 24.1 | 0 | 17.1 | –
4 | Cc1nn(-c2ccccc2)nc1-c1nnc(-c2snnc2C)o1 | 0 | 31 | 10% | 37.9 | 17.6 | 44.4 | 17.6 | 0 | inactive | 23.5 | 22.2 | 0 | 41.4 | 0 | 0% | 0 | 31 | 0 | – | –
5 | CCCCCCCc1nnc(-c2snnc2C)o1 | 42.1 | 38.9 | 0% | 0 | 0 | 25.4 | 31.6 | 21.1 | – | 32.1 | 0 | 12.5 | 0 | 0 | 83% | 0 | 34.2 | 26.6 | 100 | –
6 | Cc1ccc(-c2nnc(-c3snnc3C)o2)cc1 | – | – | 0% | – | – | – | 18.4 | – | – | 56 | – | 0 | 2.1 | – | 11% | – | – | 67.9 | 0 | growth inhibition (GI) [1]: inactive; growth inhibition (GI) (Alternaria mali): inactive; growth inhibition (GI) (Ceratobasidium cereale): inactive; growth inhibition (GI) (Mycosphaerella arachidis): inactive; growth inhibition (GI) [2]: inactive; growth inhibition (GI) (Fusarium fujikuroi): inactive; growth inhibition (GI) (Cytospora mali): inactive; growth inhibition (GI) [3]: inactive; growth inhibition (GI) (Ustilaginoidea virens): inactive; growth inhibition (GI) (Fusarium graminearum): inactive
7 | Cc1ccc(-c2nnc(-c3snnc3C)o2)c(Cl)n1 | 0 | 24.1 | 30% | 13.8 | 23.5 | 38.9 | 0 | 17.2 | – | 0 | 22.2 | 0 | 17.2 | 0 | 17% | 17.6 | 31 | 22.2 | 30 | –
8 | Cc1nnsc1-c1nnc(/C=C/c2ccccc2)o1 | 13.8 | 0 | 0% | 0 | 27.3 | 46 | 31.6 | 21.1 | – | 0 | 20.3 | 36.3 | 0 | 23.7 | 20% | 0 | 36.8 | 0 | 20 | –
9 | Cc1nnsc1-c1nnc(-c2ccco2)o1 | 42.1 | – | 0% | – | 87.5 | 38.9 | 53.6 | – | – | 0 | – | 19.1 | – | – | 0% | – | 22.2 | – | 0 | growth inhibition (GI) (Alternaria mali): inactive; growth inhibition (GI) (Ceratobasidium cereale): inactive; growth inhibition (GI) (Fusarium fujikuroi): inactive; growth inhibition (GI) (Cytospora mali): inactive; growth inhibition (GI) (Botrytis cinerea): inactive; growth inhibition (GI) [3]: inactive; growth inhibition (GI) (Ustilaginoidea virens): inactive; growth inhibition (GI) (Rhizoctonia solani): inactive
10 | Cc1ccc(-c2nnc(-c3snnc3C)o2)s1 | 13.8 | 38.9 | inactive | 0 | 9 | 39.7 | 36.8 | 21.1 | inactive | 40.5 | 0 | 31.3 | 0 | 0 | 0% | 0 | 21.1 | 0 | – | –
11 | Cc1nnsc1-c1nnc(-c2ccc(=O)[nH]c2)o1 | 13.8 | 27.3 | inactive | 13.8 | 0 | 23.5 | 31 | 17.6 | – | 53.6 | 47.2 | 33.3 | 21.1 | 24.1 | inactive | 22.2 | 13.8 | 44.4 | 31 | –
12 | CCc1cc(-c2nnc(-c3snnc3C)o2)nn1C | 42.1 | – | 20% | – | 33.3 | 16.7 | 17.9 | – | – | 0 | – | 26.5 | – | – | 20% | – | 27.8 | – | 17.1 | growth inhibition (GI) (Alternaria mali): inactive; growth inhibition (GI) (Ceratobasidium cereale): inactive; growth inhibition (GI) (Fusarium fujikuroi): inactive; growth inhibition (GI) (Cytospora mali): inactive; growth inhibition (GI) (Botrytis cinerea): inactive; growth inhibition (GI) [3]: inactive; growth inhibition (GI) (Ustilaginoidea virens): inactive; growth inhibition (GI) (Rhizoctonia solani): inactive
